Assay results published in ChEMBL document CHEMBL1131090, “Discovery of N-[2-[5-[Amino(imino)methyl]-2-hydroxyphenoxy]-3, 5-difluoro-6-[3-(4, 5-dihydro-1-methyl-1H-imidazol-2-yl)phenoxy]pyridin-4-yl]-N-methylgl y cine (ZK-807834): a potent, selective, and orally active inhibitor of the blood coagulation enzyme factor Xa” (J Med Chem, 1998).
pKi: −log10 of the molar value.

Columns and labels:
[1] = molecular target: T1, Serine protease 1 (Bos taurus, UniProt P00760); assay: Inhibitory potency was measured against bovine trypsin.
T1 sequence (P00760 whole entry): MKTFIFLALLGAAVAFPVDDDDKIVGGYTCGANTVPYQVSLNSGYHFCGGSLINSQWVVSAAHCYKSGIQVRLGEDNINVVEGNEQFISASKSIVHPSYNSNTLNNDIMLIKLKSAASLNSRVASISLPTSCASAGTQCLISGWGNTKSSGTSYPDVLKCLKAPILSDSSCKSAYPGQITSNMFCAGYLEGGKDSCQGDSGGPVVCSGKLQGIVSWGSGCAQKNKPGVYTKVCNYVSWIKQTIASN

[2] = Prothrombin time concentration to give a 2-fold extension activity against pooled lyophilized human plasma.; format: functional
Summary of the method: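 Prothrombin time was measured in pooled lyophilized human plasma with Thromboplastin IS on an automated coagulation analyzer. The value is the inhibitor concentration that doubles PT.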

[3] = molecular target: Prothrombin (Homo sapiens, UniProt P00734); assay: Inhibitory potency was measured against human thrombin
Summary of the method: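 Purified human thrombin (16 nM final) was assayed chromogenically with S-2302 (300 μM final) in 50 mM Tris-HCl pH 7.5, 150 mM NaCl, 2.5 mM CaCl2, 0.1% PEG 6000 at room temperature. Varying inhibitor concentrations were tested at a substrate level equal to Km, assuming a competitive mechanism, to derive Ki.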

[4] = Inhibitor plasma concentration was measured in dogs on 10 mg/kg oral dosing after 2 hr administration; uM; format: ADME, organism-based, Canis lupus familiaris; parameters: dose 10 mg/kg, route oral; settings: dog
Summary of the method: (§1)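 Conscious beagles (10–16 kg) were given 10 mg/kg by oral gavage as homogeneous solutions in aqueous acid (n = 3). Plasma inhibitor concentrations were measured at the stated times by an ex vivo FXa inhibition activity assay. For ester/acid pairs, the value is the total ester plus acid concentration.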

[5] = molecular target: Coagulation factor X (Homo sapiens, UniProt P00742); assay: Inhibitory potency was measured against human coagulation factor X
[6] = Inhibitor plasma concentration was measured in dogs on 10 mg/kg oral dosing after 1 hr administration; uM; format: ADME, organism-based, Canis lupus familiaris; parameters: dose 10 mg/kg, route oral; settings: dog; summary of the method: as §1
[7] = plasma concentration was measured against the Nonhuman primates (baboon) using FXa inhibition assay after 3 hr; uM; format: ADME, organism-based, Papio
Summary of the method: (§2)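 Baboons received a 10 mg/kg oral dose in 1.5% carboxymethylcellulose plus 1% Tween 80 via nasogastric tube (2–4 animals per compound). Plasma inhibitor concentration was determined at the stated times by FXa inhibition assay.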

[8] = plasma concentration was measured against the Nonhuman primates (baboon) using FXa inhibition assay after 4 hr; uM; format: ADME, organism-based, Papio; summary of the method: as §2
[9] = plasma concentration was measured against the Nonhuman primates (baboon) using FXa inhibition assay after 2 hr; uM; format: ADME, organism-based, Papio; summary of the method: as §2
[10] = plasma concentration was measured against the Nonhuman primates (baboon) using FXa inhibition assay after 6 h; uM; format: ADME, organism-based, Papio; summary of the method: as §2
[11] = plasma concentration was measured against the Nonhuman primates (baboon) using FXa inhibition assay after 1 hr; uM; format: ADME, organism-based, Papio; summary of the method: as §2
[12] = Inhibitor plasma concentration was measured in dogs on 10 mg/kg oral dosing after 4 hr administration; uM; format: ADME, organism-based, Canis lupus familiaris; parameters: dose 10 mg/kg, route oral; settings: dog; summary of the method: as §1
[13] = plasma concentration was measured against the Nonhuman primates (cynomolgus monkey) using HPLC after 1 hr; uM
[14] = plasma concentration was measured against the Nonhuman primates (cynomolgus monkey) using HPLC after 4 hr; uM
[15] = plasma concentration was measured against the Nonhuman primates (cynomolgus monkey) using HPLC after 2 hr; uM
[16] = plasma concentration was measured against the Nonhuman primates (cynomolgus monkey) using HPLC after 3 hr; uM

Coagulation factor X, sequence (P00742 41-179 limits assumed): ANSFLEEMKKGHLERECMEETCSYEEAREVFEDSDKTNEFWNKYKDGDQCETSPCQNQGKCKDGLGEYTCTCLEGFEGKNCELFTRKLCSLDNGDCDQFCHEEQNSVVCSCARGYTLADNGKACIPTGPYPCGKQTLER
Coagulation factor X, sequence (P00742 235-488 limits assumed): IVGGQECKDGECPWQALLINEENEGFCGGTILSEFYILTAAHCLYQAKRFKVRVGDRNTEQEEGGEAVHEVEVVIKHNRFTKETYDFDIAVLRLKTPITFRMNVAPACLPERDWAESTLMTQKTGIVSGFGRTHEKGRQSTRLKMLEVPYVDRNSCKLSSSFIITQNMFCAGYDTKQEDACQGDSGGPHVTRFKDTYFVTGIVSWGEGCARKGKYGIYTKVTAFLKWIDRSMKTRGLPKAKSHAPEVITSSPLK

Structure (SMILES) | pKi [1] | pKi [3] | pKi [5] | further results
CN(C)C(=O)c1cccc(Oc2nc(Oc3cc(C(=N)N)ccc3O)c(F)c(OC3CCN(CC(=O)O)CC3)c2F)c1 | 6.11 | 6.72 | 9.19 | PT extension [2]: 850 nM; concentration at 2 h [4]: 100 nM; concentration at 1 h [6]: 300 nM
N=C(N)c1ccc(Oc2cccc(Oc3ccc(C(=N)N)cc3)n2)cc1 | 5.55 | 6.26 | 6.40 | 
Cn1ccnc1-c1cccc(Oc2cc(C(=O)O)cc(Oc3cc(C(=N)N)ccc3O)n2)c1 | 6.18 | 6.74 | 8.05 | 
N=C(N)c1ccc(O)c(Oc2cc(C(=O)O)cc(Oc3cccc(-n4ccnc4)c3)n2)c1 | 5.92 | 5.85 | 7.59 | 
COc1ccc(C(=N)N)cc1Oc1nc(Oc2cccc(C(=O)N(C)C)c2)c(F)c(C)c1F | 5.37 | < 5.30 | 6.13 | 
Cc1c(F)c(Oc2cccc(CN(C)C)c2)nc(Oc2cccc(C(=N)N)c2)c1F |  | 4.66 | 6.19 | 
N=C(N)c1ccc(O)c(Oc2cc(C(=O)O)cc(Oc3cccc(C4=NCCN4)c3)n2)c1 | 5.85 | < 5.30 | 7.07 | 
N=C(N)c1ccc(Oc2cccc(Oc3cccc(C(=N)N)c3)n2)cc1 | 5.72 | 5.92 | 6.89 | 
CCOC(=O)[C@@H]1C[C@@H](Oc2c(F)c(Oc3cccc(C4=NCCN4C)c3)nc(Oc3cc(C(=N)N)ccc3O)c2F)CN1 | 6.48 | 6.85 | 9.37 | concentration at 3 h [7]: 600 nM; concentration at 4 h [8]: 500 nM; PT extension [2]: 300 nM; concentration at 2 h [4]: 3400 nM; concentration at 2 h [9]: 300 nM; concentration at 6 h [10]: 300 nM; concentration at 1 h [11]: 200 nM; concentration at 1 h [6]: 3500 nM; concentration at 4 h [12]: 2600 nM
CCOC(=O)CN1CCC(Oc2c(F)c(Oc3cccc(C4=NCCN4C)c3)nc(Oc3cc(C(=N)N)ccc3O)c2F)CC1 | 6.52 | 6.72 | 9.51 | PT extension [2]: 240 nM; concentration at 2 h [4]: 300 nM; concentration at 1 h [6]: 300 nM; concentration at 4 h [12]: 200 nM
CN1CCN=C1c1cccc(Oc2nc(Oc3cc(C(=N)N)ccc3O)c(F)c(O[C@H]3CN[C@H](C(=O)O)C3)c2F)c1 | 6.51 | 6.60 | 9.48 | PT extension [2]: 670 nM; concentration at 2 h [4]: 2200 nM; concentration at 1 h [6]: 3200 nM; concentration at 4 h [12]: 800 nM
CN1CCN=C1c1cccc(Oc2nc(Oc3cc(C(=N)N)ccc3O)c(F)c(OC3CCN(CC(=O)O)CC3)c2F)c1 | 6.48 | 6.90 | 9.62 | concentration at 3 h [7]: 100 nM; concentration at 4 h [8]: 200 nM; PT extension [2]: 220 nM; concentration at 2 h [4]: 3800 nM; concentration at 6 h [10]: 700 nM; concentration at 1 h [11]: 100 nM; concentration at 1 h [13]: 100 nM; concentration at 1 h [6]: 5500 nM; concentration at 4 h [12]: 1200 nM
CCOC(=O)[C@@H]1C[C@@H](Oc2c(F)c(Oc3cccc(C(=O)N(C)C)c3)nc(Oc3cc(C(=N)N)ccc3O)c2F)CN1 | 6.13 | 6.55 | 9.15 | PT extension [2]: 1400 nM; concentration at 2 h [4]: 200 nM; concentration at 1 h [6]: 300 nM; concentration at 4 h [12]: 100 nM
CCOC(=O)CN(C)c1c(F)c(Oc2cccc(C3=NCCN3C)c2)nc(Oc2cc(C(=N)N)ccc2O)c1F | 6.62 | 6.20 | 9.59 | PT extension [2]: 630 nM; concentration at 2 h [4]: 200 nM; concentration at 1 h [6]: 200 nM; concentration at 4 h [12]: 100 nM
Cc1c(F)c(Oc2cccc(C(=O)N(C)C)c2)nc(Oc2cc(C(=N)N)ccc2O)c1F | 5.96 | 5.96 |  | 
N=C(N)c1cccc(Oc2nc(Oc3cccc(C(=N)N)c3)c(F)cc2F)c1 | 5.92 | 4.43 | 7.62 | 

Structure (SMILES) | pKi [1] | pKi [3] | pKi [5] | further results
N=C(N)c1cccc(Oc2cc(C(=O)O)cc(Oc3cccc(C(=N)N)c3)n2)c1 | 6.24 | 4.57 | 7.23 | 
N=C(N)c1cccc(Oc2nc(Oc3cccc(C(=N)N)c3)c(Cl)cc2Cl)c1 | 5.68 | < 5.30 | 6.89 | 
Cc1c(F)c(Oc2cccc(C(=N)N)c2)nc(Oc2cccc(C(=N)N)c2)c1F | 6.09 | 4.66 | 7.89 | 
N=C(N)c1ccc(Oc2nc(Oc3ccc(C(=N)N)cc3)c(Cl)cc2Cl)cc1 | 5.57 | 5.85 | 6.21 | 
N=C(N)c1cccc(Oc2cccc(Oc3cccc(C(=N)N)c3)n2)c1 | 5.96 | 4.85 | 7.28 | 
N=C(N)c1ccc(/C=C2/CCCC/C(=C/c3ccc(C(=N)N)cc3)C2=O)cc1 | 7.48 |  | 9.18 | 
Cc1c(F)c(Oc2cccc(C(=N)N)c2)nc(Oc2cccc(C(=O)N(C)C)c2)c1F | 5.57 | 4.82 | 7.10 | 
CN(C)C(=O)c1cccc(Oc2nc(Oc3cc(C(=N)N)ccc3O)c(F)c(N(C)CC(=O)O)c2F)c1 | 5.96 | 5.35 | 9.39 | PT extension [2]: 1000 nM; concentration at 2 h [4]: 400 nM; concentration at 1 h [6]: 300 nM
CN(C)C(=O)c1cccc(Oc2cc(C(=O)O)cc(Oc3cc(C(=N)N)ccc3O)n2)c1 | 6.52 | 5.96 | 8.41 | 
CNC(=O)c1cccc(Oc2nc(Oc3cccc(C(=N)N)c3)c(F)c(C)c2F)c1 |  |  | 5.89 | 
Cc1c(F)c(Oc2cccc(C(=O)N(C)C)c2)nc(Oc2cc(C(=N)N)ccc2N)c1F | 6.26 | 5.64 | 7.85 | 
Cc1c(F)c(Oc2cccc(C(=N)N)c2)nc(Oc2cccc(C(N)=O)c2)c1F | < 5.30 | < 5.30 | 6.55 | 
Cc1c(F)c(Oc2ccccc2)nc(Oc2cccc(C(=N)N)c2)c1F |  | < 5.30 | < 5.30 | 
Cc1c(F)c(Oc2cccc(C(=N)N)c2)nc(Oc2cccc(N(C)C)c2)c1F | 5.72 | 5.59 | 6.80 | 
CN1CCN=C1c1cccc(Oc2cc(C(=O)O)cc(Oc3cc(C(=N)N)ccc3O)n2)c1 | 6.66 | 6.09 | 8.62 | 
CN1CCN=C1c1cccc(Oc2nc(Oc3cc(C(=N)N)ccc3O)c(F)c(N(C)CC(=O)O)c2F)c1 [FIDEXABAN] | 6.55 | 5.70 |  | concentration at 3 h [7]: 900 nM; concentration at 4 h [14]: 1200 nM; concentration at 4 h [8]: 1100 nM; concentration at 2 h [15]: 500 nM; PT extension [2]: 230 nM; concentration at 2 h [4]: 2100 nM; concentration at 2 h [9]: 600 nM; concentration at 6 h [10]: 1000 nM; concentration at 1 h [11]: 300 nM; concentration at 3 h [16]: 700 nM; concentration at 1 h [13]: 200 nM; concentration at 1 h [6]: 3000 nM; concentration at 4 h [12]: 700 nM
